Assay outcomes from PubChem.
miR-122 sensor – blocks miR-122 activity in Huh7 sensor cells; Huh7 miR-122 Renilla luciferase sensor, 48 h; neutral wells = 0, positive control = 100; activation (reporter increase), % at 12.5 µM; 0.3% of 340,000 active;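 active = mean replicate activation score at least 90 and every replicate individually at or above 90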;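 note: higher luciferase means less miR-122 activity so hits act as miR-122 inhibitors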
697 NFkB inh – lowers PMA/ionomycin-induced NF-kB signal in 697 B cells. 697 B-cell NF-kB luciferase reporter, 16 h. inhibition, % at 4 µM. 0.33% of 330,000 active; in the data active = inhibition above about 35%
FGF22 binding – FGF22 (human) thermal shift binding; Q9HCT0; recombinant FGF22 thermal shift, SYPRO orange fluorescence; percent of sucrose octasulfate shift, DMSO zero; activity (Tm shift, normalised), % at 9.99 µM; 1.5% of 340,000 active;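 active = mean Tm shift, scaled 0 neutral to 100 positive control, at about 1.3% or above, every replicate too, limit read from the data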
Target sequence (Q9HCT0 whole entry, looked up): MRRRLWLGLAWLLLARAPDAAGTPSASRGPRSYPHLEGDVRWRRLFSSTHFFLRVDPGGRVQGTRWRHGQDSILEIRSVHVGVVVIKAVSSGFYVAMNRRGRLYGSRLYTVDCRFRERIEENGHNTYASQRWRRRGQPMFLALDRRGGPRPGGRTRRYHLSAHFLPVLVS
Jurkat NFkB inh – lowers PMA/ionomycin-induced NF-kB signal in Jurkat cells. PMA/ionomycin-induced NF-kB luciferase reporter, luminescence. inhibition, % at 4 µM. 0.53% of 330,000 active; in the data active = inhibition above about 50%
NR2E3 ag-1 – activates human NR2E3 receptor | CHO-S Gal4-NCOR/VP16-NR2E3 two-hybrid, luciferase | inhibition of corepressor binding, % at 3.98 µM | 0.35% of 360,000 active | AID 602229;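 active = inhibition above the mean of all tested compounds plus 3 SD, cut at about 70% in these data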;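 note: 0% = DMSO with NR2E3 transfected cells and 100% = cells lacking NR2E3 construct; higher means lower luciferase signal from less NR2E3 corepressor binding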
Target sequence (Q9Y5X4 whole entry, looked up, the tested form may be a part): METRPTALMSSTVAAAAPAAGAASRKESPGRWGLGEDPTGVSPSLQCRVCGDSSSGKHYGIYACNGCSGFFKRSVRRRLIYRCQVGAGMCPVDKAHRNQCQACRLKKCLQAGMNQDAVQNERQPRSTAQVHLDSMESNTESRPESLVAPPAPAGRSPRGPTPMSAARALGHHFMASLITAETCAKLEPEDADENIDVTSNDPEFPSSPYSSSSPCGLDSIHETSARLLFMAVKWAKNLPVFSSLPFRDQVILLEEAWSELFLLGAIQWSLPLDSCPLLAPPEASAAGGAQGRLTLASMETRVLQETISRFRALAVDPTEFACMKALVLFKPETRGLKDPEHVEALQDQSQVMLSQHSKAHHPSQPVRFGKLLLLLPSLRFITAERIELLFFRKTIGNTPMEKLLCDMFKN
NR2E3 ag-2 – agonists of human nuclear receptor NR2E3 | 0.12% of 320,000 active | inhibition of corepressor binding, % at 4.78 µM | GST-NR2E3/biotin-RetCOR TR-FRET, 1536-well | Q9Y5X4 | AID 2300;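 active = percent inhibition above the cutoff of mean plus 3 SD of all tested compounds, set per screening campaign, cut at about 20% in these data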;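 note: 0% = DMSO wells and 100% = biotin wells as full block of FRET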
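Material: NR2E3–RetCOR corepressor complex / Incubation: Compound–protein incubation for 5 h at 4 °C / Dosing: compound at 4.8 µM, single dose / Detection: time-resolved FRET / Benchmarks: high control biotin, low control 0.6% DMSO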
Jurkat NFkB conf – lowers PMA/ionomycin-induced NF-kB signal in Jurkat cells. Jurkat NF-kB luciferase, 16 h. inhibition, % at 4 µM. 27% of 2,700 active. shares compounds with Jurkat NFkB inh. AID 435020;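 active = inhibition reaching about 45% at 4 µM in either replicate, limit read from the data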;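 note: plate controls were PMA/ionomycin stimulated DMSO wells for no effect and unstimulated DMSO wells for full effect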
Active calls of the source: *; nt = not tested or not shown; [ ] = remark or other dose. Rows were chosen to be rich in hits. Some 2.2% of all compounds tested hit in one or more screens of this group.

SMILES | miR-122 sensor | 697 NFkB inh | FGF22 binding | Jurkat NFkB inh | NR2E3 ag-1 | NR2E3 ag-2 | Jurkat NFkB conf
CC(C)CN(C(=O)COC(=O)c1cccc2ccccc12)c1c(N)n(Cc2ccccc2)c(=O)[nH]c1=O | nt | 16.8 | -0.4 | 4.2 | -4.0 | 1.8 | nt
O=S(=O)(NCc1ccco1)c1ccccc1Br | 6.0 | -129.1 | -0.1 | -106.9 | -29.4 | 2.3 | nt
COc1ccc(Cl)cc1Nc1cc(C)nc2ccccc12 | -0.5 | -29.0 | -0.2 | 54.1* | -21.4 | 2.7 | 22.6
CC(C)(C)c1ccc(/C=C/C(=O)NC2=NCCS2)cc1 | 1.8 | -204.2 | nt | -161.1 | -55.7 | -2.2 | -79.8
O=C(c1ccccn1)N1C[C@@H]2[C@H](c3ccccc31)[C@H](CO)N2C(=O)Cc1ccccc1 | -18.2[16.7 µM] | nt | -0.1 | nt | nt | nt | nt
Cn1c(=O)[nH]c(=O)c2c1nc(CN1CCN(c3cccc(Cl)c3)CC1)n2Cc1ccccc1Cl | -1.3 | -30.5 | -0.2 | 56.9* | -20.5 | 2.5 | 12.3
COc1cc(C(=O)N2CCN(c3cccc(C)c3C)CC2)cc(OC)c1OC | 43.1 | -41.8 | 0.0 | 62.9* | -6.0 | -1.4 | 43.5
C[C@@H]1CN([C@H](C)CO)C(=O)c2cccc(NC(=O)c3cnccn3)c2O[C@H]1CN(C)Cc1ccc(C(=O)Nc2ccccc2N)cc1 | nt | nt | 0.2 | nt | nt | nt | nt
COc1cc2[nH]c(C(=O)Nc3ccc4c(c3)OCCO4)cc2c(OC)c1OC | -3.1 | -20.1 | 0.0 | -15.6 | -9.9 | 0.1 | nt
CCOC(=O)N1CCC(NCCNC(=O)c2ccc(Cl)cc2)CC1 | -9.9 | -14.0 | nt | 16.3 | 9.8 | -1.8 | nt
CCCC(=O)Nc1ccc2c(c1)C(=O)N(C)C[C@H](OC)[C@H](C)CN(CCC)[C@@H](C)CO2 | 0.7[16.7 µM] | nt | 0.2 | nt | nt | nt | nt
C[C@H](CO)N1C[C@H](C)[C@H](CN(C)C(=O)Cc2ccccn2)Oc2cc(-c3ccc(C(=O)N(C)C)cc3)ccc2S1(=O)=O | -1.5[16.7 µM] | nt | -0.1 | nt | nt | nt | nt
CN(C)c1nc(-c2ccccn2)nnc1-c1ccccc1 | 13.3 | -19.8 | nt | -1.6 | 9.8 | 2.4 | nt
C/C=C/c1ccc([C@@H]2[C@@H](CNC(=O)CC)N(C(=O)CC)[C@H]2CO)cc1 | 18.4[16.7 µM] | nt | -0.1 | nt | nt | nt | nt
Cc1cc2nc(-c3ccc(SCC(=O)Nc4ccc(S(=O)(=O)NC5CC5)cc4)nc3)[nH]c2cc1C | nt | -153.9 | 0.2 | -180.6 | -62.4 | -44.8 | -140.8
CCC(=O)N/C=C/n1cnc2cc(C(F)(F)F)ccc21 | -5.0 | 8.1 | nt | 12.5 | 0.3 | -2.1 | nt
CN1c2ccc(-c3cccc(F)c3)cc2[C@@H]2[C@@H](CCN2C(=O)CC2CC2)[C@@H]1CO | -7.2[16.7 µM] | nt | 0.1 | nt | nt | nt | nt
Cc1noc(C)c1S(=O)(=O)Nc1ccc2c(c1)C(=O)N([C@H](C)CO)C[C@H](C)[C@H](CN(C)C(=O)Nc1ccc3c(c1)OCO3)OCCCC[C@@H](C)O2 | 4.7[16.7 µM] | nt | -0.5 | nt | nt | nt | nt
Cc1ccc(S(=O)(=O)Nc2ccc3c(c2)C(=O)N([C@H](C)CO)C[C@@H](C)[C@H](CN(C)Cc2ccncc2)O3)cc1 | -2.1[16.7 µM] | nt | 0.0 | nt | nt | nt | nt
Cc1cc(-c2ccc(C(C)C)c(S(=O)(=O)N3CCN(c4ccccc4)CC3)c2)on1 | nt | -52.7 | 0.1 | 52.7* | -26.1 | -0.3 | 47.1*
Cc1cccc(OCC(O)Cn2c(=N)n(Cc3ccccc3)c3ccccc32)c1 (stereo not given) | -1.3 | -41.9 | -0.2 | 62.1* | -19.1 | -1.6 | 18.0
Oc1[nH]c2ccccc2c1N=Nc1nc2ccccc2s1 | -4.5 | -226.7 | nt | -174.1 | -62.2 | -1.4 | -91.5
CCOc1ccccc1N1CCN(C(=O)c2cc(-c3cccnc3)nc3c(Cl)cccc23)CC1 | 1.2 | -30.7 | nt | 67.5* | -39.9 | -0.5 | 13.4
C[C@@H]1CCCCO[C@@H](CN(C)CC2CCCCC2)[C@H](C)CN([C@@H](C)CO)C(=O)c2cc(NS(=O)(=O)c3ccccc3)ccc2O1 | -4.9[16.7 µM] | nt | -0.4 | nt | nt | nt | nt
O=C(COC(=O)Cc1ccc(Cl)cc1)Nc1ccccc1F | nt | 9.6 | 0.1 | 4.5 | -17.0 | -1.8 | nt
SMILES | miR-122 sensor | 697 NFkB inh | FGF22 binding | Jurkat NFkB inh | NR2E3 ag-1 | NR2E3 ag-2 | Jurkat NFkB conf
CN1C(=O)c2cc(NC(=O)C3CCCCC3)ccc2OC[C@H]2O[C@@H](CC(=O)NCCc3ccncc3)CC[C@@H]21 | -0.7[16.7 µM] | nt | 0.1 | nt | nt | nt | nt
COc1ccc(OC)c(-c2nnc3n2N=C(c2ccc(OC)c(OC)c2)CS3)c1 | nt | -41.4 | -0.1 | 57.7* | 32.8 | nt | 43.6
CCOC(=O)C(C)Oc1cccc2c(=O)n(CC(=O)NCc3ccccc3)ccc12 (stereo not given) | 49.1 | -17.3 | 0.1 | 71.8* | 2.2 | 2.0 | 57.5*
Cc1ccc(S(=O)(=O)N[C@@H]2CC[C@@H](CCn3cc(C4(O)CCCC4)nn3)O[C@H]2CO)cc1 | nt | nt | -0.3 | nt | nt | nt | nt
C[C@H]1CN([C@@H](C)CO)C(=O)c2cc(-c3cncnc3)cnc2O[C@@H]1CN(C)Cc1ccncc1 | -1.5[16.7 µM] | nt | 0.0 | nt | nt | nt | nt
Cc1ccc(S(=O)(=O)N2CC[C@@H]3[C@H]2c2cc(Br)ccc2N[C@@H]3CO)cc1 | 0.6[16.7 µM] | nt | -0.5 | nt | nt | nt | nt
CC(=O)c1c(C)nc2ccc(Br)cc2c1-c1ccccc1 | nt | 0.3 | 0.1 | -0.7 | -12.2 | 2.2 | nt
COc1ccc(NC(=O)N(C)C[C@@H]2Oc3ncc(C#Cc4ccc(C(F)(F)F)cc4)cc3C(=O)N([C@H](C)CO)C[C@@H]2C)cc1 | -14.0[16.7 µM] | nt | -0.4 | nt | nt | nt | nt
O=[N+]([O-])c1ccc(N2CCN(Cc3ccc(Br)o3)CC2)cc1 | -1.2 | 14.9 | 0.0 | 51.8* | -29.2 | nt | 6.1
CCc1ccc(C2C(C#N)=C(N)SC(N)=C2C#N)s1 | 0.6 | -5.1 | nt | -3.0 | 10.9 | 17.7 | nt
CCOc1ccc2nc(C)cc(Nc3cccc([N+](=O)[O-])c3)c2c1 | nt | 7.3 | 0.0 | 76.9* | -26.5 | 4.3 | 33.8
C[C@@H]1CN([C@@H](C)CO)C(=O)Cc2cc(NC(=O)C3CCCCC3)ccc2O[C@@H]1CN(C)S(=O)(=O)c1cn(C)cn1 | -0.8[16.7 µM] | nt | -0.1 | nt | nt | nt | nt
Cc1ccc(S(=O)(=O)Nc2ccc3c(c2)C(=O)N([C@@H](C)CO)C[C@H](C)[C@@H](CN(C)C(=O)Nc2c(C)noc2C)OCCCC[C@H](C)O3)cc1 | 5.0[16.7 µM] | nt | -0.3 | nt | nt | nt | nt
COc1ccc(NC(=O)Nc2ccc3c(c2)CC(=O)N([C@@H](C)CO)C[C@H](C)[C@@H](CN(C)C)O3)cc1 | -1.3[16.7 µM] | nt | 0.0 | nt | nt | nt | nt
CCc1ccc(-c2cc(C(=O)N/N=C/c3c[nH]c4ccccc34)[nH]n2)cc1 | 9.9 | -46.6 | 1.3 | 59.6* | -142.6 | -3.6 | -11.0
O=[N+]([O-])c1ccc(N/N=C/c2ccccc2O)cc1 | nt | -32.8 | 0.0 | 60.7* | -100.3 | 3.8 | -30.6
Cc1cccc(NC(=O)NC2CCCCCCC2)c1C | 3.8 | -15.7 | -0.1 | -27.8 | -27.6 | nt | nt
CCOc1ccc(S(=O)(=O)Nc2ccc(C(=O)N3CCC3)cc2)cc1 | nt | 16.6 | 0.1 | 11.5 | 4.6 | 0.9 | nt
Cc1cc(C(=O)COC(=O)c2ccc(O)cc2O)c(C)n1-c1ccccc1 | -9.2 | -242.0 | -0.2 | -122.3 | 24.7 | 0.8 | nt
